Reference: ChEMBL document CHEMBL4028901, “Novel Antitubercular 6-Dialkylaminopyrimidine Carboxamides from Phenotypic Whole-Cell High Throughput Screening of a SoftFocus Library: Structure-Activity Relationship and Target Identification Studies” (J Med Chem, 2017)
Values after ≈ are worked out from the molar mass of the structure shown.

Tests used:
[1] = system: Mycobacterium tuberculosis; test: Antibacterial activity against Mycobacterium tuberculosis H37RvMA grown in 7H9/ADC medium measured 7 to 14 days post inoculation by broth microdilution method; assay type: functional
[2] = system: Mycobacterium tuberculosis; test: Antibacterial activity against Mycobacterium tuberculosis H37RvMA grown in GAST/Fe medium measured 7 to 14 days post inoculation by broth microdilution method; assay type: functional
How it was run: (§1)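 H37RvMa grown to OD600 0.6–0.7, diluted 1:100 in GAST/Fe. Compounds two-fold serially diluted from a top concentration of 640 μM, in duplicate. Incubated at 37 °C with humidification.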

Vero = test: Cytotoxicity against African green monkey Vero cells assessed as reduction in cell viability by MTT assay; assay type: cell-based; conditions: Chlorocebus sabaeus
How it was run: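 MTT assay in Vero cells, samples in triplicate on one occasion. Stocks at 20 mg/mL in DMSO, diluted in complete medium as 10-fold serial dilutions over 6 concentrations. Emetine used as reference. IC50 derived by non-linear dose-response curve fitting.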

[3] = Kinetic solubility of the compound in pH 7.4 solution at 10 to 220 uM after 2 hrs by shake flask method; assay type: physicochemical; conditions: for Kinetic_solubility: buffer, pH 7.4, 2 h, 220 µM; for solubility kinetic at 2 h: pH 7.4 solution, pH 7.4, read-out: Kinetic_solubility
[4] = system: Mycobacterium tuberculosis; test: Antibacterial activity against cytochrome bd oxidase knockout GFP-fused Mycobacterium tuberculosis H37RvMA grown in 7H9/GLU/ADC medium measured on day 7 and day 14 post inoculation by fluorescence plate reader assay; assay type: functional
[5] = Kinetic solubility of the compound in fasted-state simulated intestinal fluid at 10 to 220 uM at pH 6.5 after 2 hrs by shake flask method; assay type: physicochemical; conditions: read-out: Kinetic_solubility
How it was run: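 Miniaturised shake flask. 10 mM DMSO stocks spiked 1:50 into duplicate FaSSIF (pH 6.5), 2% final DMSO. Shaken 2 h at 25 °C, filtered, analysed by HPLC-DAD against calibration standards (10–220 μM).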

[6] = Lipophilicity, log P of the compound at 100 uM at pH 7.4 after 3 hrs by shake-flask method; assay type: physicochemical; conditions: buffer
How it was run: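 Shake-flask method run in triplicate. A 10 mM stock was spiked into a 1:1 mixture of phosphate buffer (pH 7.4) and n-octanol, then shaken at 1500 rpm on an orbital shaker for 3 h at room temperature.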

[7] = system: Mycobacterium tuberculosis; test: Antibacterial activity against wild type Mycobacterium tuberculosis H37Rv grown in GAST/Fe medium measured on day 14 post inoculation by broth microdilution method; assay type: functional; conditions: 336 h; how it was run: as §1

Structure (SMILES)	MIC99 [1]	MIC99 [2]	IC50 (Vero)	Kinetic_solubility [3]	MIC99 [4]	solubility kinetic at 2 h [5]	logD at 3 h, 100 µM [6]	MIC99 [7]	solubility kinetic at 2 h [3]
COc1ccc(NC(=O)c2cc(N(C)Cc3ccc(F)cc3)ncn2)cc1	5 µM (≈ 1.83 µg/mL)	2.5 µM (≈ 0.916 µg/mL)	60.5 µM	62 µM	–	–	–	–	–
CN(Cc1ccc(Cl)cc1)c1cc(C(=O)Nc2ccccc2)ncn1	5 µM (≈ 1.76 µg/mL)	2.3 µM (≈ 0.811 µg/mL)	207 µM	< 5 µM	–	–	–	–	–
O=C(Nc1ccccc1)c1cc(N2CCc3ccccc3C2)ncn1	> 160 µM	> 160 µM	–	< 5 µM	–	–	–	–	–
COc1ccc(NC(=O)c2cc(N(C)Cc3ccccc3)ncn2)cc1	20 µM (≈ 6.97 µg/mL)	10 µM (≈ 3.48 µg/mL)	287 µM	–	>20 µM	< 5 µM	4.07	–	–
Cc1nc(C(=O)Nc2ccccc2)cc(N(C)Cc2ccc(Cl)cc2)n1	> 160 µM	> 160 µM	–	–	–	–	–	–	–
CN1CCN(c2ccc(NC(=O)c3cc(N(C)Cc4ccc(F)cc4)ncn3)cn2)CC1	> 50 µM	19 µM (≈ 8.27 µg/mL)	126 µM	150 µM	–	–	–	–	–
COc1ccc(NC(=O)c2cc(N(C)Cc3ccc(Cl)cc3)nc(NC3CC3)n2)cc1	> 50 µM	> 160 µM	–	5 µM	–	–	–	–	–
CN(Cc1ccc(C(F)(F)F)cc1)c1cc(C(=O)Nc2ncn(C)n2)ncn1	50 µM (≈ 19.6 µg/mL)	10 µM (≈ 3.91 µg/mL)	28 µM	173 µM	–	–	–	–	–
CN(Cc1ccc(F)cc1)c1cc(C(=O)Nc2ccon2)ncn1	> 50 µM	160 µM (≈ 52.4 µg/mL)	–	–	–	–	–	–	–
COCCOc1ccc(NC(=O)c2cc(N(C)Cc3ccc(F)cc3)ncn2)cc1	2.3 µM (≈ 0.944 µg/mL)	1.56 µM (≈ 0.64 µg/mL)	244 µM	< 5 µM	–	–	–	–	–
CN(Cc1ccc(F)cc1)c1cc(C(=O)Nc2ccccc2)ncn1	6.25 µM (≈ 2.1 µg/mL)	1.56 µM (≈ 0.525 µg/mL)	297 µM	< 5 µM	–	–	–	10 µM (≈ 3.36 µg/mL)	–
CN(CC1CCCCC1)c1cc(C(=O)Nc2ccccc2)ncn1	> 50 µM	40 µM (≈ 13 µg/mL)	178 µM	–	–	–	–	–	–
CN(Cc1ccc(F)cc1)c1nc(C(=O)Nc2ccccc2)cs1	> 50 µM	> 50 µM	279 µM	–	–	–	–	–	< 5 µM
COc1ccc(NC(=O)c2ccnc(N(C)Cc3ccc(F)cc3)n2)cc1	> 50 µM	> 50 µM	273 µM	–	–	–	–	–	< 5 µM
CN(Cc1ccc(F)cc1)c1cc(-c2nnc(-c3ccccc3)[nH]2)ncn1	> 50 µM	25 µM (≈ 9.01 µg/mL)	277 µM	< 5 µM	–	–	–	–	–
CN1CCN(c2cccc(NC(=O)c3cc(N(C)Cc4ccc(F)cc4)ncn3)c2)CC1	37 µM (≈ 16.1 µg/mL)	37 µM (≈ 16.1 µg/mL)	118 µM	74 µM	–	–	–	–	–
CN(Cc1ccccc1)c1cc(C(=O)N(C)c2ccccc2)ncn1	> 160 µM	–	–	–	–	–	–	–	–
CN(Cc1ccccc1Cl)c1cc(C(=O)Nc2ccccc2)ncn1	> 160 µM	–	–	< 5 µM	–	–	–	–	–
CN(Cc1cccc(Cl)c1)c1cc(C(=O)Nc2ccccc2)ncn1	20 µM (≈ 7.06 µg/mL)	10 µM (≈ 3.53 µg/mL)	–	< 5 µM	–	–	–	–	–
O=C(Nc1ccccc1)c1cc(NCc2ccccc2)ncn1	> 160 µM	–	–	< 5 µM	–	–	–	–	–
CN(Cc1ccc(F)cc1)c1ccnc(C(=O)Nc2ccccc2)c1	–	10 µM (≈ 3.35 µg/mL)	298 µM	–	–	–	–	–	< 5 µM
CN(Cc1ccccc1)c1cc(C(=O)Nc2ccccc2)ncn1	20 µM (≈ 6.37 µg/mL)	10 µM (≈ 3.18 µg/mL)	314 µM	< 5 µM	–	–	–	–	–
CC(=O)N1CCN(c2ccc(NC(=O)c3cc(N(C)Cc4ccc(C(F)(F)F)nc4)ncn3)cc2)CC1	4.7 µM (≈ 2.41 µg/mL)	2.3 µM (≈ 1.18 µg/mL)	> 50 µM	–	–	–	–	–	< 5 µM
CN(Cc1ccc(F)cc1)c1cc(C(=O)Nc2ccc(N3CCOCC3)cc2)ncn1	0.78 µM (≈ 0.329 µg/mL)	0.6 µM (≈ 0.253 µg/mL)	237 µM	< 5 µM	–	–	–	–	–

Structure (SMILES)	MIC99 [1]	MIC99 [2]	IC50 (Vero)	Kinetic_solubility [3]	MIC99 [4]	solubility kinetic at 2 h [5]	logD at 3 h, 100 µM [6]	MIC99 [7]	solubility kinetic at 2 h [3]
CC(C)NC(=O)c1cc(N(C)Cc2ccc(C(F)(F)F)cc2)ncn1	> 50 µM	> 160 µM	217 µM	13 µM	–	–	–	–	–
CN(c1ccccc1)c1cc(C(=O)Nc2ccccc2)ncn1	> 160 µM	–	–	< 5 µM	–	–	–	–	–
Cc1csc(NC(=O)c2cc(N(C)Cc3ccc(F)cc3)ncn2)n1	37 µM (≈ 13.2 µg/mL)	5 µM (≈ 1.79 µg/mL)	–	< 5 µM	–	–	–	–	–
CN(Cc1ccc(Cl)cc1)c1cc(C(=O)Nc2ccncc2)ncn1	–	10 µM (≈ 3.54 µg/mL)	282 µM	< 5 µM	–	–	–	–	–
Cc1c(C(=O)Nc2ccc(F)cc2)ncnc1N(C)Cc1ccc(F)cc1	> 50 µM	37 µM (≈ 13.6 µg/mL)	271 µM	–	–	–	–	–	< 5 µM
O=C(Nc1ccccc1)c1cc(OCc2ccccc2)ncn1	> 160 µM	–	–	–	–	–	–	–	–
CN(Cc1ccc(F)cc1)c1cc(C(=O)Nc2ccccc2)cnn1	> 50 µM	> 50 µM	279 µM	40 µM	–	–	–	–	–
CN(Cc1ccc(F)cc1)c1cc(C(Nc2ccc(F)cc2)C(F)(F)F)ncn1 (stereo unspecified)	37 µM (≈ 15.1 µg/mL)	19 µM (≈ 7.76 µg/mL)	41.7 µM	< 5 µM	–	–	–	–	–
COc1ccc(NC(=O)c2cc(N(C)Cc3ccc(Cl)cc3)nc(N)n2)cc1	> 50 µM	> 160 µM	–	–	–	–	–	–	< 5 µM
CN(Cc1ccc(F)cc1)c1cc(C(=O)Nc2ccn(C)n2)ncn1	> 50 µM	40 µM (≈ 13.6 µg/mL)	–	90 µM	–	–	–	–	–
CN(C)CCOc1ccc(NC(=O)c2cc(N(C)Cc3ccc(F)cc3)ncn2)cc1	25 µM (≈ 10.6 µg/mL)	12.5 µM (≈ 5.29 µg/mL)	–	155 µM	–	–	–	–	–
CN(Cc1ccccn1)c1cc(C(=O)Nc2ccccc2)ncn1	> 160 µM	–	–	–	–	–	–	–	–
CCN(Cc1ccc(Cl)cc1)c1cc(C(=O)Nc2ccccc2)ncn1	> 50 µM	40 µM (≈ 14.7 µg/mL)	272 µM	5 µM	–	–	–	–	–
COc1ccc(NC(=O)c2cc(N(C)Cc3cccc(F)c3)ncn2)cc1	37 µM (≈ 13.6 µg/mL)	5 µM (≈ 1.83 µg/mL)	272 µM	–	–	–	–	2.5 to 5 µM (≈ 0.916 to 1.83 µg/mL)	–
O=C(Nc1ccccc1)c1ccc(=O)n(Cc2ccc(F)cc2)c1	> 50 µM	> 50 µM	310 µM	170 µM	–	–	–	–	–
CN(CCc1ccccc1)c1cc(C(=O)Nc2ccccc2)ncn1	80 µM (≈ 26.6 µg/mL)	–	–	< 5 µM	–	–	–	–	–
CN(Cc1ccc(F)cc1)c1cncc(C(=O)Nc2ccc(F)cc2)n1	> 50 µM	> 50 µM	282 µM	–	–	–	–	–	< 5 µM
CN1CCN(c2ccc(NC(=O)c3cc(N(C)Cc4ccc(C(F)(F)F)nc4)ncn3)cc2)CC1	12.5 µM (≈ 6.07 µg/mL)	12.5 µM (≈ 6.07 µg/mL)	45.2 µM	165 µM	–	–	–	–	–
CN(Cc1ccc(F)cc1)c1cc(NC(=O)c2ccccc2)ncn1	–	> 160 µM	–	5 µM	–	–	–	–	–
CN(Cc1ccc(C#N)cc1)c1cc(C(=O)Nc2ccccc2)ncn1	> 50 µM	20 µM (≈ 6.87 µg/mL)	–	–	–	–	–	–	< 5 µM
CN(Cc1ccc(C(F)(F)F)nc1)c1cc(C(=O)Nc2ccc(N3CCOCC3)cn2)ncn1	3.13 µM (≈ 1.48 µg/mL)	2.3 µM (≈ 1.09 µg/mL)	211 µM	< 5 µM	–	–	–	–	–
NNC(=O)c1ccncc1 [ISONIAZID]	–	–	–	–	–	–	–	0.18 µM (≈ 0.0247 µg/mL)	–
C[C@H]1COc2c(N3CCN(C)CC3)c(F)cc3c(=O)c(C(=O)O)cn1c23 [LEVOFLOXACIN]	–	–	–	–	–	–	–	0.64 µM (≈ 0.231 µg/mL)	–
